The text below walks through data of ChEMBL document CHEMBL2375276, “Antibacterial oxazolidinone analogues having a N-hydroxyacetyl-substituted seven-membered [1,2,5]triazepane or [1,2,5]oxadiazepane C-ring unit” (Eur J Med Chem, 2013).

Values after ≈ are worked out from the molar mass of the structure shown.

Series [1] relates to Staphylococcus aureus. As to the kind of experiment: Ratio of linezolid ED50 to compound ED50 for methicillin-resistant Staphylococcus aureus SR3637 infected in po dosed JCL/ICR mouse systemic infection model. It counts as functional. An outline of the steps: (§1)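 Five-week-old male JCL/ICR mice (20–25 g), five per group, infected intraperitoneally with 0.5 or 1.0 mL bacterial suspension (about 100 times the 50% lethal dose). Test and reference compounds given intravenously or orally 1 h after infection. Mortality followed over 7 days; ED50 with 95% confidence limits by the logit method.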

Series [2] addresses T1, MAO-B (Rattus norvegicus, UniProt P19643).
T1 sequence (P19643 whole entry): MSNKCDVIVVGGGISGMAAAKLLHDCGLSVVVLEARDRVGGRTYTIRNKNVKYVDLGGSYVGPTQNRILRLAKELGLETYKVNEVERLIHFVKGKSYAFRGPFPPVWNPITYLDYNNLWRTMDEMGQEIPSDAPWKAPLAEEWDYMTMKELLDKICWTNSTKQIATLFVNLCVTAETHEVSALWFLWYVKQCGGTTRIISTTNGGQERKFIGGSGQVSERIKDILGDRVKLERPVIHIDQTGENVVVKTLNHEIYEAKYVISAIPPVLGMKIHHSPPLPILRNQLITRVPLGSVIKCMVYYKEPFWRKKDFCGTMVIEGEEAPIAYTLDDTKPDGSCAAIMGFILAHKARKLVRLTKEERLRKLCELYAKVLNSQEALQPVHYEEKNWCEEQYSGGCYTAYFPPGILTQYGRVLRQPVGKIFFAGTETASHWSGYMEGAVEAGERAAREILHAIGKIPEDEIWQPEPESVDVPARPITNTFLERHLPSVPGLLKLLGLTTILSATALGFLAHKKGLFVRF
Nature of the series: Inhibition of MAO-B in rat forebrain using [14C]PEA as substrate at 30 uM incubated for 20 mins prior to substrate addition measured after 10 mins by liquid scintillation counting analysis relative to control. The series is classed as tissue-based. The conditions noted are these: probe [14C]PEA.

In series [3] the test system is Staphylococcus aureus. As to the kind of experiment: Ratio of eperezolid MIC to compound MIC for Staphylococcus aureus SR20549 clinical isolate. It counts as functional.
Series [4] concerns Streptococcus pneumoniae. Nature of the series: Ratio of eperezolid MIC to compound MIC for Streptococcus pneumoniae SR26207 clinical isolate. The series is classed as functional.
Series [5] relates to Haemophilus influenzae. Nature of the series: Ratio of eperezolid MIC to compound MIC for Haemophilus influenzae SR27914 clinical isolate. It counts as functional.
For series [6], the system named is Moraxella catarrhalis. As to the kind of experiment: Antibacterial activity against Moraxella catarrhalis SR26840 clinical isolate assessed as growth inhibition by CLSI broth microdilution method. It counts as functional. Put shortly: (§2)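 MIC by CLSI broth microdilution in cation-adjusted Mueller-Hinton broth; S. pneumoniae medium supplemented with 5% lysed horse blood.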

The subject of series [7] is Staphylococcus aureus. As to the kind of experiment: Ratio of linezolid ED50 to compound ED50 for methicillin-resistant Staphylococcus aureus SR3637 infected in iv dosed JCL/ICR mouse systemic infection model. It counts as functional. Put shortly: as §1
Series [8] has as its system Streptococcus pneumoniae. As to the kind of experiment: Ratio of linezolid MIC to compound MIC for Streptococcus pneumoniae SR26207 clinical isolate. The series is classed as functional.
The test system of series [9] is Staphylococcus aureus. As to the kind of experiment: Antibacterial activity against methicillin-resistant Staphylococcus aureus SR3637 infected in JCL/ICR mouse systemic infection model assessed as mortality administered as po measured over 7 days. It counts as functional. To be noted: 168 h. An outline of the steps:
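Five-week-old male JCL/ICR mice (20–25 g), five per group. Infected intraperitoneally with 0.5 or 1.0 mL bacterial suspension (about 100× LD50). Oral dosing 1 h post-infection. Mortality followed 7 days; ED50 with 95% confidence limits by logit method.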

Series [10] has as its system Staphylococcus aureus. As to the kind of experiment: Ratio of linezolid MIC to compound MIC for Staphylococcus aureus Smith. The series is classed as functional.
The subject of series [11] is Staphylococcus aureus. As to the kind of experiment: Antibacterial activity against Staphylococcus aureus SR20549 clinical isolate assessed as growth inhibition by CLSI broth microdilution method. It counts as functional. An outline of the steps: as §2
On the technique in general: In broth dilution the organism is exposed to a series of concentrations in liquid medium.

Series [12] concerns Enterococcus faecalis. Nature of the series: Ratio of linezolid MIC to compound MIC for Enterococcus faecalis SR1004 clinical isolate. The series is classed as functional.
Series [13] deals with Cytochrome P450 2C9 (Homo sapiens, UniProt P11712). Nature of the series: Inhibition of human CYP2C9 assessed as tolbutamide hydroxylation after 20 mins by LC/MS/MS analysis. The series is classed as ADME. An outline of the steps: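 Human liver microsomes (0.2 mg protein/mL) with 1 mM NADPH in 50 mM HEPES pH 7.4, 10 mM MgCl2, 0.1 mM EDTA. After centrifugation, supernatant metabolite measured by LC/MS/MS. Standard curve from authentic metabolite cocktail added to unincubated reaction mix.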
Sequence of Cytochrome P450 2C9 (P11712 whole entry): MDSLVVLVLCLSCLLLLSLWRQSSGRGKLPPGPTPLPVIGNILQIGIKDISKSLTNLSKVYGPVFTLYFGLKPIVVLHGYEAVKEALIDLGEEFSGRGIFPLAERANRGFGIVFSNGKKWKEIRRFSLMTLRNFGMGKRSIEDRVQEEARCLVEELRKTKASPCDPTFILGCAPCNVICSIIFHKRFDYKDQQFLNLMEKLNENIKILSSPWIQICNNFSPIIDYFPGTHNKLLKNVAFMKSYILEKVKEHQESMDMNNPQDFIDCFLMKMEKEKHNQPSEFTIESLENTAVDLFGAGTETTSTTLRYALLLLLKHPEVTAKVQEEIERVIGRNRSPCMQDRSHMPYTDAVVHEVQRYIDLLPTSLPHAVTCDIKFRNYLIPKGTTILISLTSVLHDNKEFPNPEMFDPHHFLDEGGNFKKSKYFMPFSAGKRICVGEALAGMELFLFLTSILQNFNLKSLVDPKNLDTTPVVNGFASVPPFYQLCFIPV

A word on the inhibition: it is the drop in the measured response relative to a control, in per cent. For orientation: MIC means the lowest concentration that inhibits growth of the organism. Broadly, the ED50 is the midpoint of the dose-response relation. The IC50 is the concentration needed to halve the response being measured.

For the compound `COC(=S)NC[C@H]1CN(c2ccc(N3CCNN(C(=O)CO)CC3)c(F)c2)C(=O)O1`, the “Ratio ED50” value worked out at 2 in series [1] and 3 in [7]. In series [2], the inhibition at 10 min, 30 µM amounted to 10.1%. The Ratio in series [3], in series [4], in [5], in [8], in series [10] and in series [12] was 4 throughout. In addition, the values for the MIC in [6] and in series [11] were 2 µg/mL (≈ 4.53 µM) and 0.25 µg/mL (≈ 0.566 µM), respectively. In [9], the ED50 was found to be 1.05 mg/kg. Moreover, the IC50 in series [13] is above 20 µM.
In series [2], `COC(=S)NC[C@H]1CN(c2cc(F)c(N3CCNN(C(=O)CO)CC3)c(F)c2)C(=O)O1` came in with an inhibition at 10 min, 30 µM of 10.6%. The Ratio in [3], in [4], in series [5], in series [8], in series [10] and in series [12] was 4 each time. For the same compound, the MIC came out at 1 µg/mL (≈ 2.18 µM) in series [6] and 0.25 µg/mL (≈ 0.544 µM) in [11]. For the same compound, the ED50 in series [9] was 2.07 mg/kg. Besides, the half-inhibitory concentration (IC50) in series [13] was above 20 µM.
